The text below walks through data of ChEMBL document CHEMBL3272244, “Synthesis and biological activity of two metabolites of 1-methyl-5-(1-methylethyl)-2-nitro-1 H-imidazole, an antiprotozoal agent” (J Med Chem, 1977).

For data set [1], the system named is Trichomonas vaginalis. Nature of the data set: Antiprotozoal activity against Trichomonas vaginalis assessed as cidal effect. The format is functional.
Data set [2] is described as follows: Acute toxicity in ip dosed mouse. Type of data set: organism-based. Conditions: in vivo. The gist of the method:
(§1)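 Mice dosed with the agent. LD50 values were computed by the Litchfield and Wilcoxon method.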

The next data set concerns Staphylococcus aureus. Nature of the data set: Antibacterial activity against Staphylococcus aureus Tour assessed as growth inhibition. The format is functional.
Another data set has as its system Clostridium perfringens. Nature of the data set: Antibacterial activity against Clostridium perfringens ISS 30453 assessed as growth inhibition. The format is functional.
Data set [3] concerns Trichomonas vaginalis. Nature of the data set: Ratio of compound ED50 to metronidazole ED50 for Trichomonas vaginalis infected in po dosed mouse. Type of data set: functional.
The subject of a further data set is Escherichia coli. Nature of the data set: Antibacterial activity against Escherichia coli SKF 12140 assessed as growth inhibition. Type of data set: functional.
For data set [4], the system named is Trichomonas vaginalis. Nature of the data set: Antiprotozoal activity against Trichomonas vaginalis assessed as static effect. Type of data set: functional.
Data set [5] has as its system Trichomonas vaginalis. Nature of the data set: Antiprotozoal activity against Trichomonas vaginalis infected in po dosed mouse. Type of data set: functional.
Data set [6] can be described thus: Acute toxicity in po dosed mouse. The format is organism-based. The note with it: in vivo. The gist of the method:
as §1

Converted amounts (≈) assume the structure as drawn.

`COC(C)(C)c1cnc([N+](=O)[O-])n1C`: the MIC (commonly the lowest concentration found to suppress growth) in the data set on Trichomonas vaginalis [1] is 50 mg/L (≈ 251 µM); in the data set on Staphylococcus aureus, 100 mg/L (≈ 502 µM); in the data set on Clostridium perfringens, 100 mg/L (≈ 502 µM); with Escherichia coli, over 100 mg/L; with Trichomonas vaginalis [4], 6.2 mg/L (≈ 31.1 µM). Also, the LD50 (as a rule, the dose expected to kill half of the subjects tested) in [2] was found to be 225 mg/kg. Further, the “Ratio ED50” value in the data set on Trichomonas vaginalis [3] turned out to be 0.19.

For the molecule `Cc1ncc([N+](=O)[O-])n1CCO` [METRONIDAZOLE], the MIC was 5 mg/L (≈ 29.2 µM) with Trichomonas vaginalis [1]; over 300 mg/L with Staphylococcus aureus; 0.5 mg/L (≈ 2.92 µM) with Clostridium perfringens; over 300 mg/L with Escherichia coli; 0.5 mg/L (≈ 2.92 µM) in the data set on Trichomonas vaginalis [4]. Further, the ED50 (usually the dose that gives a 50% effect, or the effect in half of the subjects) in the data set with Trichomonas vaginalis [5] was found to be 11.5 mg/kg. Besides, the “Ratio ED50” value with Trichomonas vaginalis [3] was determined as 1.

`Cn1c(C(C)(C)O)cnc1[N+](=O)[O-]`: the MIC in the data set with Trichomonas vaginalis [1] turned out to be 25 mg/L (≈ 135 µM); with Staphylococcus aureus it was 100 mg/L (≈ 540 µM); in the data set on Clostridium perfringens, 25 mg/L (≈ 135 µM); in the data set with Escherichia coli, 100 mg/L (≈ 540 µM); in the data set on Trichomonas vaginalis [4] it was 6.2 mg/L (≈ 33.5 µM). The LD50 in data set [6] worked out at 698 mg/kg; in [2], 475 mg/kg. The same molecule displayed an ED50 in the data set on Trichomonas vaginalis [5] of 2.5 mg/kg. In the data set on Trichomonas vaginalis [3], the “Ratio ED50” value is given as 0.21.

As for `C=C(C)c1cnc([N+](=O)[O-])n1C`, the MIC in the data set on Trichomonas vaginalis [1] is 10 mg/L (≈ 59.8 µM); with Staphylococcus aureus, over 100 mg/L; with Clostridium perfringens, 3.1 mg/L (≈ 18.5 µM); with Escherichia coli, over 100 mg/L; in the data set with Trichomonas vaginalis [4], 2 mg/L (≈ 12 µM). In data set [6], the median lethal dose (LD50) came to 350 mg/kg. The molecule further returned an ED50 in the data set on Trichomonas vaginalis [5] of 32.5 mg/kg. For the same molecule, in the data set with Trichomonas vaginalis [3], the “Ratio ED50” value was 3.25.

On to `Cn1c(C(C)(O)CO)cnc1[N+](=O)[O-]` (stereo unspecified), for which the MIC in the data set with Trichomonas vaginalis [1] is 20 mg/L (≈ 99.4 µM); in the data set on Staphylococcus aureus it was over 100 mg/L; in the data set with Clostridium perfringens it was 5 mg/L (≈ 24.9 µM); with Escherichia coli it was over 100 mg/L; in the data set on Trichomonas vaginalis [4], 10 mg/L (≈ 49.7 µM). This molecule showed an LD50 in data set [6] of over 1000 mg/kg. This molecule also registered an ED50 in the data set on Trichomonas vaginalis [5] of over 80 mg/kg. Moreover, the “Ratio ED50” value in the data set on Trichomonas vaginalis [3] is given as over 8.

With `CC(C)c1cnc([N+](=O)[O-])n1C`, the MIC in the data set with Trichomonas vaginalis [1] was 20 mg/L (≈ 118 µM); in the data set with Staphylococcus aureus, over 300 mg/L; with Clostridium perfringens, 5 mg/L (≈ 29.6 µM); with Escherichia coli it was over 300 mg/L; in the data set with Trichomonas vaginalis [4], 5 mg/L (≈ 29.6 µM). In the data set on Trichomonas vaginalis [5], this molecule displayed an ED50 of 2.03 mg/kg. For the same molecule, the “Ratio ED50” value with Trichomonas vaginalis [3] was determined as 0.17.
